According to ChEMBL document CHEMBL4024748, “Development of Potent Type I Protein Arginine Methyltransferase (PRMT) Inhibitors of Leukemia Cell Proliferation” (J Med Chem, 2017):
Calls of active or inactive are those of the source. The rule behind the calls is not given here.

How the values were obtained:
[1] = target: Protein arginine N-methyltransferase 1 (Rattus norvegicus, UniProt Q63009); assay: Inhibition of rat His-tagged PRMT1 (11 to 353 residues) expressed in Escherichia coli BL21(DE3) using biotinylated H4 peptide (1 to 21 residues) as substrate preincubated for 15 mins followed by substrate addition measured after 60 mins in presence of [3H]SAM by microbeta counting method
Method in brief: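 Radiometric assay in modified Tris buffer. His6-rPRMT1(11–353) preincubated with compound 15 min at RT, then substrate and [3H]-SAM added. Reaction 60 min at RT, stopped with cold stop solution, transferred to Flashplate for 60 min, washed with water/0.1% Tween-20, counted on Microbeta. IC50 from curve fit.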

[2] = target: Protein arginine N-methyltransferase 1 (Rattus norvegicus) (UniProt Q63009); assay: Inhibition of rat His-tagged PRMT1 (11 to 353 residues) expressed in Escherichia coli BL21(DE3) at 100 uM using biotinylated H4 peptide (1 to 21 residues) as substrate by TR-FRET assay
Method in brief: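 Single-point screen at 100 µM. His6-rPRMT1(11–353) expressed in E. coli BL21(DE3) and purified by Ni affinity then gel filtration. Biotinylated H4(1–21) methylated, then product detected with Eu-labelled anti-H4R3me2a antibody plus ULight-streptavidin by TR-FRET. Percent inhibition read.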

MV4-11 [3] = assay: Upregulation of MNDA mRNA levels in human MV4-11 cells by qRT-PCR analysis; type: functional, cell-based
Method in brief: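 Treated MV4-11 cells analysed by SYBR Green qRT-PCR, with B2M as internal control. Fold change calculated by the ΔΔCt method. Samples run in triplicate and reported as mean ± SD.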

REH = assay: Cytotoxicity against human REH cells assessed as decrease in cell viability after 96 hrs by Cell-Titer Glo assay; type: functional, cell-based
Method in brief: (§1)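 Cells kept at 37°C, 5% CO2, exposed to compound or DMSO control for 96 h. Viability read by CellTiter-Glo luminescence after 2 min shaking to lyse and 10 min at room temperature. Triplicate wells, normalised to control cells. For long-term growth, log-phase seeding densities; cells counted and replated to the starting density with fresh compound on days 4 and 8.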

MV4-11 [4] = assay: Antiproliferative activity against human MV4-11 cells assessed as decrease in cell viability at 0.1 to 1000 uM by Cell-Titer Glo assay; type: functional, cell-based; conditions: TDE = time-dependent effect; method in brief: as §1
THP-1 = assay: Cytotoxicity against human THP1 cells assessed as decrease in cell viability after 96 hrs by Cell-Titer Glo assay; type: functional, cell-based; method in brief: as §1
[5] = Cytotoxicity against human HUV-EC-C cells assessed as decrease in cell viability at 6.25 to 25 uM after 96 hrs by Cell-Titer Glo assay; type: cell-based
Method in brief: (§2)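 Normal HUV-EC-C, MRC-5 and RCTEC cells at 37°C, 5% CO2, given compound or DMSO control for 96 h. Viability by CellTiter-Glo luminescence after 2 min shaking and 10 min at room temperature. Triplicate wells, normalised to control cells.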

MV4-11 [6] = assay: Downregulation of HOXA10 mRNA levels in human MV4-11 cells by qRT-PCR analysis; type: functional, cell-based
Method in brief: (§3)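 MV4-11 cells treated with compound. mRNA measured by SYBR Green qRT-PCR with B2M as internal control. Fold change from ΔΔCt. Samples run in triplicate, mean ± SD.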

[7] = target: Protein arginine N-methyltransferase 1 (Homo sapiens) (UniProt Q99873); assay: Inhibition of PRMT1 in human MV411 cells assessed as reduction in H4R3me2a levels after 48 hrs by Western blot analysis; type: cell-based
Method in brief: (§4)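 MV4-11 cells treated with compound for 48 h. ADMA, SDMA and H4R3me2a read by western blot. Blots blocked in 5% nonfat milk in PBST, primary antibodies overnight at 4°C, HRP anti-rabbit secondary at 1:10000 for 1 h.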

RCH-ACV = assay: Cytotoxicity against human RCH-ACV cells assessed as decrease in cell viability after 96 hrs by Cell-Titer Glo assay; type: functional, cell-based; method in brief: as §1
MV4-11 [8] = assay: Antiproliferative activity against human MV4-11 cells assessed as decrease in cell viability measured at day 12 by Cell-Titer Glo assay; type: functional, cell-based; conditions: MV4-11, 288 h; method in brief: as §1
[9] = target: Protein arginine N-methyltransferase 1 (Rattus norvegicus) (UniProt Q63009); assay: Binding affinity to rat His-tagged PRMT1 (11 to 353 residues) expressed in Escherichia coli BL21(DE3) at 200 uM by 1D 1H CPMG-NMR spectroscopic method
Method in brief: (§5)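 Rat PRMT1 (11–353), N-His6, expressed in E. coli BL21(DE3) with 0.4 mM IPTG at 16°C. Purified by Ni affinity and Superdex200. NMR used 5 µM PRMT1 in phosphate buffer pH 7.4 (20 mM NaH2PO4, 20 mM Na2HPO4, 100 mM NaCl) in D2O. Ligand at 200 µM in 5% DMSO-d6. CPMG run with 5, 2 and 1 µM PRMT1, plus STD.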

[10] = Cytotoxicity against human RCTEC cells assessed as decrease in cell viability at 6.25 to 25 uM after 96 hrs by Cell-Titer Glo assay; type: cell-based; method in brief: as §2
MV4-11 [11] = assay: Downregulation of MEIS1 mRNA levels in human MV4-11 cells by qRT-PCR analysis; type: functional, cell-based; method in brief: as §3
MV4-11 [12] = assay: Cell cycle arrest in human MV4-11 cells assessed as accumulation at G1 phase after 72 hrs by propidium iodide staining-based flow cytometry; type: functional
Method in brief: (§6)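 MV4-11 cells in 6-well plates with compound or DMSO control, harvested at 72 h. Fixed overnight in 70% ethanol at 4°C, washed with PBS, stained 30 min at room temperature with propidium iodide/RNase buffer, analysed by flow cytometry. Mean ± SD of three replicates.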

MV4-11 [13] = assay: Cytotoxicity against human MV4-11 cells assessed as decrease in cell viability at 6.25 to 12.5 uM after 96 hrs by Cell-Titer Glo assay; type: functional, cell-based; method in brief: as §1
KOPN-8 = assay: Cytotoxicity against human KOPN8 cells assessed as decrease in cell viability after 96 hrs by Cell-Titer Glo assay; type: functional, cell-based; method in brief: as §1
[14] = target: Protein arginine N-methyltransferase 1 (Rattus norvegicus) (UniProt Q63009); assay: Binding affinity to rat His-tagged PRMT1 (11 to 353 residues) expressed in Escherichia coli BL21(DE3) at 200 uM by STD-NMR spectroscopic method; method in brief: as §5
MV4-11 [15] = assay: Induction of apoptosis in human MV4-11 cells after 96 hrs by annexin V-FITC/propidium iodide staining-based flow cytometric method; type: functional, cell-based
Method in brief: (§7)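 MV4-11 cells in 6-well plates with compound or DMSO control, harvested at 96 h. Stained with an Annexin V-FITC apoptosis detection kit and analysed by flow cytometry. Mean ± SD of three replicates.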

RS4-11 = assay: Cytotoxicity against human RS4:11 cells assessed as decrease in cell viability after 96 hrs by Cell-Titer Glo assay; type: functional, cell-based; method in brief: as §1
KMS-11 = assay: Cytotoxicity against human KMS11 cells assessed as decrease in cell viability after 96 hrs by Cell-Titer Glo assay; type: functional, cell-based; method in brief: as §1
[16] = target: Protein arginine N-methyltransferase 1 (Homo sapiens) (UniProt Q99873); assay: Inhibition of PRMT1 in human MV411 cells assessed as increase in SDMA levels after 48 hrs by Western blot analysis; type: cell-based; method in brief: as §4
U-937 = assay: Cytotoxicity against human U937 cells assessed as decrease in cell viability after 96 hrs by Cell-Titer Glo assay; type: functional, cell-based; method in brief: as §1
MV4-11 [17] = assay: Downregulation of HOXA9 mRNA levels in human MV4-11 cells by qRT-PCR analysis; type: functional, cell-based; method in brief: as §3
[18] = target: Protein arginine N-methyltransferase 1 (Homo sapiens) (UniProt Q99873); assay: Inhibition of PRMT1 in human MV411 cells assessed as reduction in ADMA levels after 48 hrs by Western blot analysis; type: cell-based; method in brief: as §4
MRC5 = assay: Cytotoxicity against human MRC5 cells assessed as decrease in cell viability at 6.25 to 25 uM after 96 hrs by Cell-Titer Glo assay; type: cell-based; conditions: mrc5, 96 h; method in brief: as §2
MV4-11 [19] = assay: Induction of apoptosis in human MV4-11 cells up to 15 uM after 96 hrs by annexin V-FITC/propidium iodide staining-based flow cytometric method; type: functional, cell-based; method in brief: as §7
[20] = target: Protein arginine N-methyltransferase 1 (Homo sapiens) (UniProt Q99873); assay: Inhibition of PRMT1 in human MV411 cells assessed as reduction in arginine methylation after 48 hrs by Western blot analysis; type: cell-based; method in brief: as §4
MV4-11 [21] = assay: Downregulation of HOXA9 mRNA levels in human MV4-11 cells up to 15 uM by qRT-PCR analysis; type: functional, cell-based; method in brief: as §3
MV4-11 [22] = assay: Cell cycle arrest in human MV4-11 cells assessed as accumulation at G1 phase at 1.67 to 15 uM after 72 hrs by propidium iodide staining-based flow cytometry; type: functional; method in brief: as §6
MV4-11 [23] = assay: Downregulation of MEIS1 mRNA levels in human MV4-11 cells up to 15 uM by qRT-PCR analysis; type: functional, cell-based; method in brief: as §3
MV4-11 [24] = assay: Downregulation of HOXA10 mRNA levels in human MV4-11 cells up to 15 uM by qRT-PCR analysis; type: functional, cell-based; method in brief: as §3

Sequence of Protein arginine N-methyltransferase 1 (Rattus norvegicus) (Q63009 whole entry, looked up, the tested form may be a part): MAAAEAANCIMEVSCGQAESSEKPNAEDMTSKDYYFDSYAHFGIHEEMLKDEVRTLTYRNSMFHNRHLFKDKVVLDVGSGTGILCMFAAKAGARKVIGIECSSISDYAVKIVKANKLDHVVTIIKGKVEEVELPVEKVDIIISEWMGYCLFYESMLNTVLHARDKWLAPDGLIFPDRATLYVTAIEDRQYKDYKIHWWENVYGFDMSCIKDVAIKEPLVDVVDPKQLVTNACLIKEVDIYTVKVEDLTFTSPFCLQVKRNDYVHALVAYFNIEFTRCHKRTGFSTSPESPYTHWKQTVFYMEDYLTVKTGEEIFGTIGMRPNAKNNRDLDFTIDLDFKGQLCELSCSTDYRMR
Sequence of Protein arginine N-methyltransferase 1 (Q63009 whole entry, the tested form may be a part): as the sequence (Q63009 whole entry, looked up, the tested form may be a part) above
Sequence of Protein arginine N-methyltransferase 1 (Homo sapiens) (Q99873 whole entry, looked up): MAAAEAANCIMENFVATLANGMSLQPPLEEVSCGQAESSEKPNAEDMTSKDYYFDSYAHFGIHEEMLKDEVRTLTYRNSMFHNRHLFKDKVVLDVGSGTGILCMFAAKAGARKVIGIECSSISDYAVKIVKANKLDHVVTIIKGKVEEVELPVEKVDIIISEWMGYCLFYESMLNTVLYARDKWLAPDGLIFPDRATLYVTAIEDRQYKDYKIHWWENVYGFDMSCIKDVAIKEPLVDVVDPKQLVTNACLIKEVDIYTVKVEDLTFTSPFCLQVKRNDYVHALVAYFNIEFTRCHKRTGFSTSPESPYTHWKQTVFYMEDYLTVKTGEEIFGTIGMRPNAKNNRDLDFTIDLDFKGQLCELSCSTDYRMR

## CN(C)CCNC(=O)c1ccccc1Sc1ccccc1F
[1]
  IC50: > 200 µM

## Cc1ccc(-c2cc(CC(=O)c3c(O)cc(O)cc3O)n[nH]2)cc1
[1]
  IC50: 49 µM
[2]
  inhibition: > 80%

## CN(C)CCN(C)Cc1ccccc1Sc1ccccc1F
[1]
  IC50: 0.71 µM

## CNCCN(C)Cc1ccccc1Sc1ccccc1Cl
MV4-11 [3]
  Activity: Active
REH
  Activity: Dose-dependent effect
MV4-11 [4]
  Activity: Tde
THP-1
  Activity: Dose-dependent effect
[5]
  Activity: Non-Toxic
MV4-11 [6]
  Activity: Dose-dependent effect
[7]
  inhibition: Dose-dependent effect
RCH-ACV
  Activity: Dose-dependent effect
MV4-11 [8]
  IC50: 1080 nM
[9]
  Activity: Active
[10]
  Activity: Non-Toxic
MV4-11 [11]
  Activity: Dose-dependent effect
MV4-11 [12]
  Activity: Dose-dependent effect
MV4-11 [13]
  Activity: Active
KOPN-8
  Activity: Dose-dependent effect
[14]
  Activity: Active
[1]
  IC50: 0.006 µM
MV4-11 [15]
  Activity: Dose-dependent effect
RS4-11
  Activity: Dose-dependent effect
KMS-11
  Activity: Dose-dependent effect
[16]
  inhibition: Dose-dependent effect
U-937
  Activity: Dose-dependent effect
MV4-11 [17]
  Activity: Dose-dependent effect
[18]
  inhibition: Dose-dependent effect
MRC5
  Activity: Non-Toxic

## CCCNCc1cc(Br)cc(Br)c1OC
[2]
  inhibition: > 80%

## CN(C)CCNC(=O)c1ccccc1Sc1ccccc1Cl
[1]
  IC50: > 50 µM

## CN(C)CCNC(=O)c1ccccc1Sc1cccc2ccccc12
[1]
  IC50: > 200 µM

## CN(C)CCNC(=O)c1ccccc1Sc1ccccc1
[1]
  IC50: > 50 µM

## COc1ccc(N(C(=O)C2CCCCC2)S(=O)(=O)c2ccccc2)cc1
[2]
  inhibition: > 80%

## C=CCOc1ccc(CNCCc2ccc(S(N)(=O)=O)cc2)cc1
[1]
  IC50: 85 µM
[2]
  inhibition: > 80%

## CCOC(=O)c1c2c3ccccc3c3ccccc3c2cc2[n+]1CCc1ccccc1-2
[1]
  IC50: 53 µM
[2]
  inhibition: > 80%

## c1ccc(COc2cccc(CNCC3CCNCC3)c2)cc1
[1]
  IC50: 147 µM
[2]
  inhibition: > 80%

## CN(C)CCNCc1ccccc1Sc1ccccc1F
[1]
  IC50: 45 µM

## CN(C)CCN(C)Cc1ccccc1Sc1cccc2ccccc12
[9]
  Activity: Active
[14]
  Activity: Active
[1]
  IC50: 3 µM
[2]
  inhibition: > 80%

## CN(C)CCNCc1ccccc1Sc1ccccc1Cl
[1]
  IC50: 54 µM

## CN(C)CCNCc1ccccc1Sc1cccc2ccccc12
[1]
  IC50: 34 µM

## CN(C)CCN(C)Cc1ccccc1Sc1ccccc1Cl
[1]
  IC50: 0.39 µM

## CN(C)CCN(C)Cc1ccccc1Sc1ccccc1
[1]
  IC50: 3.6 µM

## CN(C)CCNCc1ccccc1Sc1ccccc1
MV4-11 [19]
  Activity: inactive
[20]
  inhibition: inactive
MV4-11 [21]
  Activity: inactive
MV4-11 [22]
  Activity: inactive
MV4-11 [23]
  Activity: inactive
MV4-11 [13]
  Activity: inactive
[1]
  IC50: > 50 µM
MV4-11 [24]
  Activity: inactive
